Among the data in ChEMBL document CHEMBL3865799, “Synthesis of a series of novel dihydroartemisinin monomers and dimers containing chalcone as a linker and their anticancer activity” (Eur J Med Chem, 2016) are inhibition of growth, logP and solubility values, retold here.

A short description of data set [1]: Cytotoxicity against human MIAPaCa2 cells assessed as cell growth inhibition at 30 uM after 48 hrs by MTT assay. The data set is classed as functional. The conditions noted are these: MIA PaCa-2, 48 h, read-out: GI. In outline: (§1)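 Adherent lines at 70–75% confluence, grown at 37 °C in 5% CO2 with 10% FCS. Exposed 48 h to compound in DMSO (vehicle <0.2% v/v). MTT dye added 3 h before termination; formazan dissolved in DMSO, OD 570 nm with 620 nm reference. Growth inhibition expressed as % of untreated; IC50 taken from the dose series.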
On the technique in general: Formazan colour is commonly taken as a measure of viable cells.

Data set [2] in a line: Cytotoxicity against human MIAPaCa2 cells assessed as cell growth inhibition at 50 uM after 48 hrs by MTT assay. The data set is classed as functional. The following applies: MIA PaCa-2, 48 h, read-out: GI. The essentials: as §1
The nature of data set [3]: Cytotoxicity against human LS180 cells assessed as cell growth inhibition at 50 uM after 48 hrs by MTT assay. The data set is classed as functional. The following applies: LS180, 48 h, read-out: GI. The essentials: as §1
Data set [4] is described as follows: Cytotoxicity against human PC3 cells assessed as cell growth inhibition at 50 uM after 48 hrs by MTT assay. The class given is functional. The following applies: PC-3, 48 h, read-out: GI. In outline:
as §1

Data set [5] can be described thus: Cytotoxicity against human HL60 cells assessed as cell growth inhibition at 30 uM after 48 hrs by MTT assay. The class given is functional. The following applies: HL-60, 48 h, read-out: GI. The essentials:
(§2)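 HL-60 suspension cells, 1.5 × 10^4 per well, grown at 37 °C in 5% CO2 with 10% FCS. Treated 48 h with compound in DMSO (vehicle <0.2% v/v). MTT added 3 h before the end. Formazan dissolved in DMSO and read at 570 nm (reference 620 nm). % growth inhibition computed against untreated cells; IC50 taken from the concentration series.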

The nature of data set [6]: Cytotoxicity against human HepG2 cells assessed as cell growth inhibition at 30 uM after 48 hrs by MTT assay. The data set is classed as functional. The conditions noted are these: HepG2, 48 h, read-out: GI. In outline: as §1
The nature of data set [7]: Lipophilicity, log P of the compound. The data set is classed as physicochemical. The following applies: octanol/water.
Data set [8] is described as follows: Cytotoxicity against human LS180 cells assessed as cell growth inhibition at 30 uM after 48 hrs by MTT assay. The class given is functional. The following applies: LS180, 48 h, read-out: GI. In outline:
as §1

The nature of data set [9]: Aqueous solubility of the compound at pH 7. The data set is classed as physicochemical.
The nature of data set [10]: Cytotoxicity against human PC3 cells assessed as cell growth inhibition at 30 uM after 48 hrs by MTT assay. The data set is classed as functional. The following applies: PC-3, 48 h, read-out: GI. In outline: as §1
A short description of data set [11]: Cytotoxicity against human HL60 cells assessed as cell growth inhibition at 50 uM after 48 hrs by MTT assay. The data set is classed as functional. The conditions noted are these: HL-60, 48 h, read-out: GI. In outline: as §2
Data set [12] in a line: Cytotoxicity against human HepG2 cells assessed as cell growth inhibition at 50 uM after 48 hrs by MTT assay. The following applies: HepG2, 48 h, read-out: GI. The data set is classed as functional. The essentials:
as §1

As a reminder, the logP is a log measure of how a compound divides between an organic and an aqueous phase. One may read the solubility as the concentration that dissolves in the medium under given conditions. The low end stands for a poorly soluble substance, the high end for a readily soluble substance. `C[C@H]1[C@@H](OCCOc2ccc(/C=C/C(=O)c3ccccc3Cl)cc2)O[C@@H]2O[C@@]3(C)CC[C@H]4[C@H](C)CC[C@@H]1[C@@]24OO3`: the inhibition of growth at 30 µM turned out to be 55.1% in [1]; 91.8% in data set [5]; 23.8% in data set [6]; 56.7% in data set [8]; 52.4% in data set [10]. The inhibition of growth at 50 µM was determined as 61.1% in data set [2]; 57.5% in [3]; 56.1% in data set [4]; 92.9% in data set [11]; 25.2% in data set [12]. In data set [7], this compound yielded a logP of 5.34 to 7.45. In [9], this compound showed a solubility below 10 µg/mL.

Turning to `C[C@H]1[C@@H](OCCOc2ccc(/C=C/C(=O)c3cccc(O)c3)cc2)O[C@@H]2O[C@@]3(C)CC[C@H]4[C@H](C)CC[C@@H]1[C@@]24OO3`, the inhibition of growth at 30 µM turned out to be 44.1% in data set [1]; 77.7% in [5]; 33.6% in data set [6]; 31.1% in data set [8]; 47.6% in [10]. Besides, the inhibition of growth at 50 µM in data set [2] was found to be 51.1%; in [3], 39.3%; in [4], 49.5%; in [11], 76.5%; in data set [12] it was 38.3%. The logP in data set [7] lay within 5.34 to 7.45. For the same compound, the solubility in [9] was below 10 µg/mL.

For `C[C@H]1[C@@H](OCCOc2ccc(-c3cc(=O)c4ccc(OCCO[C@H]5O[C@H]6O[C@@]7(C)CC[C@H]8[C@H](C)CC[C@@H]([C@H]5C)[C@@]68OO7)cc4o3)cc2)O[C@H]2O[C@@]3(C)CC[C@H]4[C@H](C)CC[C@@H]1[C@@]24OO3`, the inhibition of growth at 30 µM in [1] is 32.7%; in data set [5], 71.8%; in [6], 30.1 to 87.4%; in [8], 30.5%; in [10], 40.6%. Moreover, the inhibition of growth at 50 µM in data set [2] worked out at 41.8%; in data set [3] it was 39.7%; in [4] it was 41.3%; in data set [11], 73.8%; in data set [12] it was 37.7%. In addition, the logP in data set [7] fell in the range of 5.34 to 7.45. Moreover, in [9], the solubility is below 10 µg/mL.

With `COc1ccc(C(=O)/C=C/c2ccc(OCCO[C@H]3O[C@@H]4O[C@@]5(C)CC[C@H]6[C@H](C)CC[C@@H]([C@H]3C)[C@@]46OO5)cc2)c(OC)c1`, the inhibition of growth at 30 µM in data set [1] was 44.1%; in data set [5], 89.3%; in [6], 27.3%; in data set [8], 63.3%; in data set [10] it was 47.4%. The inhibition of growth at 50 µM was found to be 46.8% in data set [2]; 74.1% in [3]; 49.8% in data set [4]; 89.5% in data set [11]; 28.9% in data set [12]. The compound also showed a logP in data set [7] of 5.34 to 7.45. This compound also had a solubility in [9] below 10 µg/mL.

For `COc1ccc(C(=O)/C=C/c2ccc(OCCO[C@H]3O[C@@H]4O[C@@]5(C)CC[C@H]6[C@H](C)CC[C@@H]([C@H]3C)[C@@]46OO5)cc2)cc1Cl`, the inhibition of growth at 30 µM in data set [1] was found to be 51.1%; in [5] it was 93.4%; in [6] it was 26.7%; in data set [8], 41.6%; in data set [10], 40.3%. The inhibition of growth at 50 µM in [2] was 52.2%; in [3] it was 45.4%; in data set [4], 42.7%; in data set [11], 93.8%; in data set [12] it was 32.3%. The compound further returned a logP in data set [7] of 5.34 to 7.45. For the same compound, in data set [9], the solubility was below 10 µg/mL.

Turning to `C[C@H]1[C@@H](OCCOc2ccc(/C=C/C(=O)c3cc4ccccc4o3)cc2)O[C@@H]2O[C@@]3(C)CC[C@H]4[C@H](C)CC[C@@H]1[C@@]24OO3`, the inhibition of growth at 30 µM was determined as 52.4% in [1]; 84.6% in data set [5]; 29.9% in data set [6]; 37.6% in data set [8]; 42.5% in data set [10]. For the same compound, the inhibition of growth at 50 µM in data set [2] was found to be 62.3%; in data set [3], 43.6%; in data set [4] it was 48.5%; in data set [11], 88.7%; in [12], 32%. The compound also showed a logP in data set [7] of 5.34 to 7.45. Also, in data set [9], the solubility was below 10 µg/mL.

Regarding `COc1ccc(/C=C/C(=O)c2ccc(OCCO[C@H]3O[C@@H]4O[C@@]5(C)CC[C@H]6[C@H](C)CC[C@@H]([C@H]3C)[C@@]46OO5)cc2)c(OC)c1OC`, the inhibition of growth at 30 µM in data set [1] worked out at 36.2%; in [5], 78.7%; in data set [6], 28.1%; in data set [8], 50.8%; in [10], 53.3%. Also, the inhibition of growth at 50 µM was found to be 43.1% in data set [2]; 58.5% in [3]; 54.2% in [4]; 82.9% in data set [11]; 30.1% in data set [12]. Moreover, the logP in [7] is 5.34 to 7.45. For the same compound, the solubility in [9] was below 10 µg/mL.

In the case of `C[C@H]1[C@@H](OCCOc2ccc(/C=C/C(=O)c3ccc(Cl)s3)cc2)O[C@@H]2O[C@@]3(C)CC[C@H]4[C@H](C)CC[C@@H]1[C@@]24OO3`, the inhibition of growth at 30 µM in data set [1] is 53.2%; in data set [5] it was 91.9%; in data set [6], 21.1%; in data set [8] it was 39.5%; in [10], 37.4%. In addition, the inhibition of growth at 50 µM is 59.7% in [2]; 41.6% in [3]; 39.9% in [4]; 92.1% in [11]; 25.2% in [12]. The compound further had a logP in data set [7] of 5.34 to 7.45. This compound also returned a solubility in [9] below 10 µg/mL.

As to `C[C@H]1[C@@H](OCCOc2cccc(C(=O)/C=C/c3cn(CCO[C@H]4O[C@@H]5O[C@@]6(C)CC[C@H]7[C@H](C)CC[C@@H]([C@H]4C)[C@@]57OO6)c4ccccc34)c2)O[C@@H]2O[C@@]3(C)CC[C@H]4[C@H](C)CC[C@@H]1[C@@]24OO3`, the inhibition of growth at 30 µM in data set [1] stood at 47.1%; in data set [5], 81.5%; in [6], 25.4%; in data set [8] it was 36.2%; in [10], 46.3%. Moreover, the inhibition of growth at 50 µM in data set [2] worked out at 49.4%; in data set [3], 37.8%; in data set [4] it was 48.7%; in [11], 83.2%; in [12], 28.7%. This compound also gave a logP in [7] of 5.34 to 7.45. The solubility in data set [9] was below 10 µg/mL.

As to `C[C@H]1[C@@H](OCCOc2ccc(C(=O)/C=C/c3c[nH]c4ccccc34)cc2)O[C@@H]2O[C@@]3(C)CC[C@H]4[C@H](C)CC[C@@H]1[C@@]24OO3`, the inhibition of growth at 30 µM came to 49.1% in data set [1]; 89.1% in data set [5]; 21.2% in data set [6]; 41.9% in data set [8]; 38.6% in data set [10]. Moreover, the inhibition of growth at 50 µM in [2] is 49.4%; in data set [3], 44.1%; in data set [4], 39.6%; in [11], 91.8%; in data set [12], 25.9%. This compound returned a logP in data set [7] of 5.34 to 7.45. Besides, the solubility in data set [9] is below 10 µg/mL.

`C[C@@H]1CC[C@H]2[C@@H](C)C(=O)O[C@@H]3O[C@@]4(C)CC[C@@H]1[C@]32OO4` [ARTEMISININ]: the inhibition of growth at 30 µM was found to be 13% in [1]; 14.4% in [5]; 10.5% in data set [6]; 13.4% in data set [8]; 16% in data set [10]. For the same compound, the inhibition of growth at 50 µM was determined as 18% in data set [2]; 18.5% in [3]; 17.6% in data set [4]; 19.8% in [11]; 14.4% in [12].
